Source: PubChem BioAssay (several laboratories)
In the library only some 5.4% were active in any assay of this set; here they are far more common.
Cav32 inh: human Cav3.2 channel inhibition, primary screen; B-score at 10 µM; O95180; Cav3.2-expressing cells, Fluo-4 calcium fluorescence FDSS; active compounds read low; AID 449739; 100,000 compounds, 4% hits;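 active means single-dose well whose peak fluorescence ratio is a statistical outlier from its plate by either plate-standardised score or position-corrected B-score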
Rev-RRE block: HIV Rev-RRE protein-RNA interaction inhibition | P05866 | Rev peptide-RRE RNA binding, FRET | inhibition, % at 8 µM | 97,000 compounds, 0.79% hits;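 active means inhibition above the screen-wide mean plus 3 SD, cut at about 35% in these data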;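 further: 0% = median DMSO wells and 100% = median Neomycin B control wells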
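Assay system: Labelled RRE RNA duplex and labelled Rev peptide | Times: 5 min preincubation and 15 min binding, 25 °C | Detection: FRET, ex 480 nm, em 540 and 671 nm | Evaluation: % inhibition of FRET ratio versus controls | Benchmarks: DMSO wells as 0% and neomycin B wells as 100% inhibition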
hDAT+cocaine: changed human dopamine transporter uptake under cocaine IC80; B-score at 10 µM; Q01959; 110,000 compounds, 1.3% hits; AID 449768; LLC-PK1 hDAT cells, [14C]-dopamine uptake with cocaine IC80; actives deviate in either direction;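 active means Z score or B-score, a plate-position-corrected score, falls beyond the plate's 99.7% confidence bounds, in either direction; inactive means both scores lie inside the 99.7% bounds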;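 further: scored against the spread of the other compound wells on the same plate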
Target sequence (Q01959 whole entry, looked up): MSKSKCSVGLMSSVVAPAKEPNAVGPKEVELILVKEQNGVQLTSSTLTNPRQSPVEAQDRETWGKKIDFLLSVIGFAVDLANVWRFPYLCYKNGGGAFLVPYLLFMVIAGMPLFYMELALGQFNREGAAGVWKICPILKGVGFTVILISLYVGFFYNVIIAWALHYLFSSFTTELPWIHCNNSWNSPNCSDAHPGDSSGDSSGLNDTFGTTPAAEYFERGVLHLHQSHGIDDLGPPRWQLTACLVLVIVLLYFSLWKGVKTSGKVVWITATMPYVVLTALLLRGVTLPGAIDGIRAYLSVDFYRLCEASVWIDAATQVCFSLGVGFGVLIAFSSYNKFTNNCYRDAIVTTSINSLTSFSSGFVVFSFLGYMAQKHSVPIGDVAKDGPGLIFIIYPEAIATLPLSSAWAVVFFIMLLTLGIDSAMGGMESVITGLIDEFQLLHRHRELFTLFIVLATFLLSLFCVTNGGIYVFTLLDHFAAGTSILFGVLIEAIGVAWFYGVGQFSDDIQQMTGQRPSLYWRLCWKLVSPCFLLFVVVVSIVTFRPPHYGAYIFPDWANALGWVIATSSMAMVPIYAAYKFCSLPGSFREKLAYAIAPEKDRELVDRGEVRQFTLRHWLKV
EphB4 antag: antagonists of human EphB4-ephrin-B2 interaction | EphB4 LBD / TNYL-RAW-Alexa532 peptide, fluorescence polarization | inhibition, % at 7 µM | AID 720 | P54760 | 97,000 compounds, 0.15% hits;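 active means inhibition above the screen-wide mean inhibition plus 3 SD, cut at about 15% in these data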;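 further: 0% = DMSO wells and 100% = excess unlabeled TNYL-RAW peptide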
* = called active by the depositor; nt = not tested or not shown; [ ] = another dose, or the depositor's remark.

SMILES	Cav32 inh	Rev-RRE block	hDAT+cocaine	EphB4 antag
O=C1CN(C(=O)c2ccccc2)c2ccccc2N1	1.1	5	-1	-5
Cc1ccc2cc3cc(C(=O)N4CCN(Cc5ccccc5)CC4)sc3nc2c1	-0.13	16	2.4	7
c1cnc2ccc(C(c3nnnn3C3CCCC3)N3CCN(c4nc5ccccc5s4)CC3)cc2c1 (stereo unspecified)	-3.9*	-1	-0.2	0
O=C(Nc1nncs1)C1c2ccccc2Oc2ccccc21	0.74	5	0.27	11
CCc1cc2cc(C(=O)N3CCN(Cc4ccccc4)CC3)sc2s1	-4.8*	6	2.6*	6
Cc1ccc(C)c(NS(=O)(=O)c2cc(C(=O)Nc3ccccc3-c3ccccc3)ccc2C)c1	-1.1	8	0.0078	5
Cc1cc(C)nc(SCc2nnc(SCc3ccccc3Cl)o2)n1	-6.2*	3	nt	-10
COC(=O)c1ccc(C(=O)OC)c(NC(=O)COC(=O)C2CCC(C(C)(C)C)CC2)c1 (stereo unspecified)	-4.8*	-2	0.054	-3
COc1ccc(CCNC(=O)c2cc3sc(Cl)cc3n2C)cc1OC	nt	15	2.3*	2
CC1(C)C(C=C(Cl)Cl)C1C(=O)N1CCN(c2ccccc2)CC1 (stereo unspecified)	-4.9*	4	0.82	0
COc1ccc(N2CCN(C(c3cccc(OC)c3OC)c3nnnn3C3CCCC3)CC2)cc1 (stereo unspecified)	-5.4*	-7	-0.013	-6
Clc1ccc(OCc2cnc(Cl)s2)cc1	nt	8	nt	-3
CC(Sc1ccc(Cl)cc1)C(=O)Nc1ccc2c(c1)OCO2 (stereo unspecified)	-5.8*	-4	0.037	-2
Cc1noc(C)c1CSc1nc2ccccc2c(=O)n1-c1ccc(Cl)cc1	-2.9	10	-0.73	-4
COc1ccc(Cl)cc1NC(=O)CSc1nnc(CN2CCOCC2)n1-c1ccc(Cl)cc1	-1.9	9	2.3	-2
COc1ccc(-c2noc(CSc3nnc(Cc4ccccc4)n3-c3cccc(C)c3)n2)cc1OC	-5.5*	-1	1.6	-4
CCOc1ccccc1NC(=O)CN1CCC(NC(=O)c2ccccc2)CC1	0.36	3	-1.4	6
CC(=O)N1[C@H](C)C=C[C@]1(Cc1ccccc1)C(=O)O	0.59	nt	-0.11	nt
O=[N+]([O-])c1ccc(N2CCCCCC2)c([N+](=O)[O-])c1	-4.7*	4	-0.28	-7
O=C(c1ccc(Br)o1)N1CCN=C1SCc1cccnc1	1.3	0	2.4*	-7
CNC(=O)Nc1cccc(C(F)(F)F)c1	-1.1	0	0.56	6
O=C1C2C3C=CC(C4CC34)C2C(=O)N1/N=C/c1ccc(-c2ccc(F)cc2[N+](=O)[O-])o1 (stereo unspecified)	1.1	42*	0.12	1
Cc1cc(Cl)c(S(=O)(=O)NC2CCCC2)cc1OCC(=O)NC1CCCCC1	-1.3	9	-1.1	1
COc1cccc(CNc2nn[nH]n2)c1OC	0.18	0	-0.54	4
CC1(C)Cc2c(C#N)c(OCC(=O)c3ccc(Cl)cc3)nc(-c3ccco3)c2CO1	nt	9	-2.4*	4
SMILES	Cav32 inh	Rev-RRE block	hDAT+cocaine	EphB4 antag
O=C(NC1CCCCC1)C(c1cccs1)N(Cc1cccs1)C(=O)c1ccco1 (stereo unspecified)	-4.1*	7	-0.11	6
Clc1ccc(SCc2nc3ccccc3[nH]2)cc1	-4.5*	3	-0.23	0
CCN(CC)S(=O)(=O)c1ccc(C(=O)Nc2ncn(Cc3ccccc3)n2)cc1	0.64	24	-0.8	-8
Cc1ccc(Sc2ncccc2COC(=O)Nc2c(C)cccc2C)cc1	-5.5*	8	0.82	0
Cc1ccc(SCCC(=O)NCCSCc2ccccc2C)cc1	-7.6*	6	2	-1
O=C(NCC1CCN(c2ccc(S(=O)(=O)N3CCOCC3)cc2)CC1)c1ccc(Cl)cc1	-5.4*	16	0.96	2
O=[N+]([O-])c1ccc(Cl)c(/C=N/NC(=S)Nc2ccccc2)c1	0.1	8	-0.43	3
CCOc1ccc(N(CC(=O)N2CCc3ccccc32)S(=O)(=O)c2c(C)noc2C)cc1	-1.7	2	0.37	-13
Cc1ccccc1NC(=O)c1ccc(CN2CCC(Cc3ccccc3)CC2)cc1	-7.1*	8	-3.7*	-4
Cc1cccc(Nc2nc(N3CCCC3)nc(N3CCCC3)n2)c1	-0.39	14	-0.81	6
Cc1nc2scc(-c3ccco3)c2c(=O)n1/N=C/N(C)C	0.13	8	0.012	4
O=C(NC1CCCC1)c1c[nH]c2ccc(F)cc2c1=O	0.029	1	4.5*	3
O=C(CSc1nnc(C2COc3ccccc3O2)o1)N1CCOCC1 (stereo unspecified)	-0.15	3	-1.3	0
CCCCC1=CC2=CC(=O)C(C)(OC(=O)c3ccco3)C(=O)C2=CO1 (stereo unspecified)	-0.15	nt	0.17	nt
CCCCOc1ccc(Br)cc1/C(C)=N/NC1=NCCN1	-6.7*	-8	-1.7	-8
O=C(Nc1ccn(-c2ccccc2)n1)c1ccc(S(=O)(=O)N2CCCCCC2)cc1	-1.9*	5	0.51	0
CCOC(=O)N1CCN(c2ncnc3c2oc2nc(C(C)C)c4c(c23)CCC4)CC1	-1.2	nt	-0.3	nt
O=C(O)CSc1nnc(-c2cccnc2)n1Cc1ccccc1	1.3	nt	-7*	nt
COc1ccc(C2CN=NC23CCCc2ccccc2C3=O)cc1 (stereo unspecified)	-4.2*	6	nt	-2
COc1cccc(NC(=O)N2CCN(c3cccc(C)c3C)CC2)c1	-7*	12	2	2
CCn1c(SCC(=O)N2c3ccccc3Sc3ccccc32)nc2c1c(=O)n(C)c(=O)n2C	-0.48	nt	0.047	nt
Cc1ccc(-c2cc(-c3ccccc3[N+](=O)[O-])[nH]n2)c(O)c1	nt	12	nt	-4
Cc1ccc(C2NC(=O)c3c(sc4c3CCN(C)C4)N2)s1 (stereo unspecified)	-0.057	75*	-0.99	0
CCCCC1(C)OC(=O)C(=Cc2ccc(N(CC)CC)cc2)C(=O)O1 (stereo unspecified)	-0.76	87*[fluorescence artefact?]	0.081	-12
COc1cccc(N(CC(=O)Nc2ccc3c(c2)OCO3)S(=O)(=O)c2ccccc2)c1	1.1	4	0.7	-4
CCOC(=O)CN(C(=O)CSc1nnc2c(n1)[nH]c1ccc(F)cc12)c1ccccc1	-4.3*	7	0.21	-5
